Residue numbers refer to the chain shown, from its start. Read-outs that look alike come from different tables or passages of the source.
Legend:
CckA_ΔTM [1] = target: T1, CckA_ΔTM (Caulobacter vibrioides, UniProt Q9X688); assay: CckA phosphorylation assay by autoradiography; assay type: biochemical, Caulobacter crescentus; settings: for net CckA_ΔTM~P after addition of effector: ADP or c-di-GMP added after 30 min of incubation with 500 μM ATP
T1 sequence (Q9X688 72-691): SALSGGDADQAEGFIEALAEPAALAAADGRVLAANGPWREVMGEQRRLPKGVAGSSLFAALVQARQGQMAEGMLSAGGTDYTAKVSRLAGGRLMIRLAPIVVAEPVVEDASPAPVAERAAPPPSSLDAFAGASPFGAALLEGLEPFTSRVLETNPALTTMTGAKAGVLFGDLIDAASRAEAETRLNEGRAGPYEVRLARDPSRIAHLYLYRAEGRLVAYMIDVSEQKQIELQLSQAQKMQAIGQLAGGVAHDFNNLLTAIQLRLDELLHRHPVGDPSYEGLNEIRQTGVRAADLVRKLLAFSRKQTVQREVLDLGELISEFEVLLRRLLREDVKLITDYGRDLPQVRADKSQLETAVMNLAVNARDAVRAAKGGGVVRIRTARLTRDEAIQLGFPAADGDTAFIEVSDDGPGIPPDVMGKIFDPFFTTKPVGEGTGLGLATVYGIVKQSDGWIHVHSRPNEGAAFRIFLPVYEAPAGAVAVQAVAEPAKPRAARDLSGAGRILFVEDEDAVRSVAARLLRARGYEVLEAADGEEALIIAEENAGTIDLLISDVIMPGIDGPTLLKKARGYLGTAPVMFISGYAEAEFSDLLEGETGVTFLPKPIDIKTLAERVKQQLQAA
Outline: (§1)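 MBP-tagged CckA_ΔTM (residues S72–A691) or its point mutants are incubated at room temperature with 500 μM ATP plus 5 μCi γ32P-ATP. Further nucleotides are added at set times. Where applicable, ATP is converted to ADP with 1.5 U hexokinase and 5 mM D-glucose. Reactions are stopped in SDS sample buffer and run on 10% SDS gels. Wet gels are exposed to a phosphor screen (0.5–3 h) and scanned.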

CckA_ΔTM [2] = target: T1, CckA_ΔTM; assay: Global fit of kinetic model to CckA_ΔTM phosphorylation progress curves; assay type: biochemical, Caulobacter crescentus; settings: simulations; rate with which the data can be fit
Outline: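 Progress curves of net CckA_ΔTM~P come from radiolabelled ATP reactions, with ADP or c-di-GMP added to aliquots after 30 min. The curves were globally fitted to a kinetic model using standard first- and second-order reaction kinetics, set up as a system of coupled ordinary differential equations. Rate parameters such as kr are taken from that global fit.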

CckA_ΔTM G318A = target: T2, CckA_ΔTM G318A (Caulobacter vibrioides, UniProt Q9X688, G318A); assay: CckA phosphorylation assay by autoradiography, G318A; assay type: biochemical, Caulobacter crescentus; settings: 15 min of ATP incubation, 75 μM c-di-GMP
T2 sequence (Q9X688 72-691 G318A): T1 sequence (Q9X688 72-691) with G247A
Outline: as §1

CckA_CA = target: T3, CckA_CA (Caulobacter vibrioides, UniProt Q9X688); assay: ITC ligand binding to CckA_CA; set-up: species or system Caulobacter crescentus
T3 sequence (Q9X688 379-545): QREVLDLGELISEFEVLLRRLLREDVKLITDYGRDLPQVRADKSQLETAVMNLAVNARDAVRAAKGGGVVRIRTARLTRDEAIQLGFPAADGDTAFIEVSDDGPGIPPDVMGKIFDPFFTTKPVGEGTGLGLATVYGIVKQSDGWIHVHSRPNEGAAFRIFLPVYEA
Outline: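 Protein was expressed in E. coli Rosetta (DE3), induced with 0.1 mM IPTG at 22°C, and purified by Ni-NTA then gel filtration (30 mM Tris-HCl pH 7.5, 100 mM NaCl, 5 mM MgCl2). Isothermal titration calorimetry was run at 25 or 12°C, stirring 300 rpm, 200 s preinjection delay, 250 s recording interval. Data were fitted to a single-site model, refitted with N fixed at 1.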

CckA_ΔTM G515D = target: T4, CckA_ΔTM G515D (Caulobacter vibrioides, UniProt Q9X688, G515D); assay: CckA phosphorylation assay by autoradiography, G515D; assay type: biochemical, Caulobacter crescentus; settings: 15 min of ATP incubation, 75 μM c-di-GMP
T4 sequence (Q9X688 72-691 G515D): T1 sequence (Q9X688 72-691) with G444D
Outline: as §1

CckA_ΔTM W523A = settings: cited from earlier work
CckA_ΔTM Y514D = settings: cited from earlier work
CckA_ΔTM F539A = settings: cited from earlier work

SMILES	net CckA_ΔTM~P after addition of effector (CckA_ΔTM [1])	rate of debinding (kr) (CckA_ΔTM [2])	response of net phosphorylation to c-di-GMP (CckA_ΔTM G318A)	Kd (CckA_CA; read-out: Kd, c-di-GMP binding, Fig. 3C (in the presence of 5 mM ADP or AMPPNP)) [µM]	net CckA phosphorylation with effector present throughout (CckA_ΔTM [1]; 15 min of ATP incubation, 75 μM c-di-GMP)	response of net phosphorylation to c-di-GMP (in vitro phenotype) (CckA_ΔTM G515D)	c-di-GMP binding in UV-cross-linking experiments (CckA_ΔTM W523A)	c-di-GMP binding in UV-cross-linking experiments (CckA_ΔTM Y514D)	c-di-GMP binding in UV-cross-linking experiments (CckA_ΔTM F539A)	Kd (CckA_CA; read-out: Kd, AMPPNP binding, - c-di-GMP, 12°C) [µM]
Nc1ncnc2c1ncn2[C@@H]1O[C@H](COP(=O)(O)OP(=O)(O)O)[C@@H](O)[C@H]1O [ADP, adenosine diphosphate]	dose-dependent boost in dephosphorylation	10^−2 to 10^−3 s^−1	–	–	–	–	–	–	–	–
Nc1nc2c(ncn2[C@@H]2O[C@@H]3COP(=O)(O)O[C@H]4[C@@H](O)[C@H](n5cnc6c(=O)[nH]c(N)nc65)O[C@@H]4COP(=O)(O)O[C@H]3[C@H]2O)c(=O)[nH]1 [c-di-GMP, cyclic di–guanosine monophosphate]	efficiently and rapidly dephosphorylated	–	virtually no response	~20	effectively blocked	identical to that of G318A	lack of c-di-GMP binding	lack of c-di-GMP binding	lack of c-di-GMP binding	–
Nc1ncnc2c1ncn2[C@@H]1O[C@H](COP(=O)(O)OP(=O)(O)NP(=O)(O)O)[C@@H](O)[C@H]1O [AMPPNP]	–	–	–	–	–	–	–	–	–	~10

Source: article PMC5026420 (Science Advances, 2016)
